Assay results: ChEMBL document CHEMBL1255441, “Pharmacokinetics of cefotaxime and desacetylcefotaxime in infants during extracorporeal membrane oxygenation” (Antimicrob Agents Chemother, 2010)

Tests used:
Assay type in all cases: ADME, organism-based
Parameters in all cases: dose 50 mg/kg, route intravenous
[1] = Clearance in infant during extracorporeal membrane oxygenation at 50 mg/kg, iv dosed 2 to 3 times per day as bolus dose; details: human, in vivo
Outline: (§1)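 Infants on ECMO (n=37; PNA 0.67–199 days; 2.0–6.2 kg). Cefotaxime given as an IV bolus (≤3 min) into the extracorporeal line after the oxygenator. Dosing: 50 mg/kg b.i.d. for PNA <1 week, 50 mg/kg t.i.d. for 1–4 weeks, 37.5 mg/kg q.i.d. for >4 weeks. Routine venous circuit samples (EDTA), including post-decannulation up to 24 h. Cefotaxime and desacetyl metabolite measured by LC-MS (LOQ 0.2 mg/liter). One-compartment NONMEM population model.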

[2] = Volume of distribution in infant during extracorporeal membrane oxygenation at 50 mg/kg, iv dosed 2 to 3 times per day as bolus dose; details: human, in vivo; outline: as §1
Homo sapiens [3] = assay: Clearance in infant during extracorporeal membrane oxygenation assessed as desacetylcefotaxime at 50 mg/kg, iv dosed 2 to 3 times per day as bolus dose; details: in vivo; outline: as §1
Homo sapiens [4] = assay: Volume of distribution in infant during extracorporeal membrane oxygenation assessed as desacetylcefotaxime at 50 mg/kg, iv dosed 2 to 3 times per day as bolus dose; details: in vivo; outline: as §1
[5] = Clearance in infant weighing 2 to 6.2 kg weight during extracorporeal membrane oxygenation at 50 mg/kg, iv dosed 2 to 3 times per day as bolus dose; details: human, in vivo; outline: as §1
[6] = Elimination half life in infant weighing 2 to 6.2 kg weight during extracorporeal membrane oxygenation at 50 mg/kg, iv dosed 2 to 3 times in a day bolus dose; details: human, in vivo, read-out: beta t1/2 (converted); outline: as §1
Homo sapiens [7] = assay: Elimination half life in infant weighing 2 to 6.2 kg weight during extracorporeal membrane oxygenation assessed as desacetylcefotaxime at 50 mg/kg, iv dosed 2 to 3 times per day as bolus dose; details: in vivo; outline: as §1
[8] = Clearance in infant weighing 2 to 6.2 kg weight at 50 mg/kg, iv dosed 2 to 3 times per day as bolus dose; details: human, in vivo; outline: as §1
Homo sapiens [9] = assay: Clearance in infant weighing 2 to 6.2 kg weight assessed as desacetylcefotaxime at 50 mg/kg, iv dosed 2 to 3 times per day as bolus dose; details: in vivo; outline: as §1
[10] = Clearance in infant weighing 2 to 6.2 kg weight after extracorporeal membrane oxygenation at 50 mg/kg, iv dosed 2 to 3 times per day as bolus dose; details: human, in vivo; outline: as §1
Homo sapiens [11] = assay: Clearance in infant weighing 2 to 6.2 kg weight after extracorporeal membrane oxygenation assessed as desacetylcefotaxime at 50 mg/kg, iv dosed 2 to 3 times per day as bolus dose; details: in vivo; outline: as §1
[12] = Clearance in infant weighing 2 to 6.2 kg weight after extracorporeal membrane oxygenation at 50 mg/kg, iv dosed 2 to 3 times per day as bolus dose measured after 72 hrs; details: human, in vivo; outline: as §1
Homo sapiens [13] = assay: Clearance in infant weighing 2 to 6.2 kg weight after extracorporeal membrane oxygenation assessed as desacetylcefotaxime at 50 mg/kg, iv dosed 2 to 3 times per day as bolus dose measured after 72 hrs; details: in vivo; outline: as §1

clearance [1]: 6 mL/min
Vd [2]: 1.82 L
CL (Homo sapiens [3]): 1.46 L/h
Vd (Homo sapiens [4]): 11 L
clearance [5]: 4.33 mL/min
half-life [6]: 1.6 h
beta t1/2 (Homo sapiens [7]): 0.8 h
clearance [8]: 5 mL/min
CL (Homo sapiens [9]): 1.37 L/h
clearance [10]: 3.67 mL/min
CL (Homo sapiens [11]): 0.18 L/h
clearance [12]: 6.67 mL/min
CL (Homo sapiens [13]): 1.38 L/h
SMILES: CO/N=C(\C(=O)N[C@@H]1C(=O)N2C(C(=O)O)=C(COC(C)=O)CS[C@H]12)c1csc(N)n1 [CEFOTAXIME]
